Test results reported in ChEMBL document CHEMBL1133087, “Radioiodinated N-(2-diethylaminoethyl)benzamide derivatives with high melanoma uptake: structure-affinity relationships, metabolic fate, and intracellular localization” (J Med Chem, 2000).

Columns and labels:
Mus musculus [1] = test: Biodistribution was studied by injecting intravenously into C57B1/6 mice bearing subcutaneously transplanted B16 kidney after 6 hr.; assay type: ADME, organism-based; settings: in vivo, iv
Mus musculus [2] = test: Biodistribution was studied by injecting intravenously into C57B1/6 mice bearing subcutaneously transplanted B16 brain after 6 hr.; assay type: ADME, organism-based; settings: in vivo, iv
B16 [3] = test: Binding of radioiodinated compound in B16 cells as a function of specific activity for melanoma after 1 hr injecting at 1.8*10e-6 (uMol/mouse).; assay type: functional
Summary of the method: (§1)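 C57Bl/6 mice carried subcutaneous B16 melanoma. Melanoma and blood radioactivity were measured by γ-counting at 1 or 6 h and expressed as % ID/g (mean, n = 3).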

Mus musculus [4] = test: Biodistribution was studied by injecting intravenously into C57B1/6 mice bearing subcutaneously transplanted B16 liver after 6 hr.; assay type: ADME, organism-based; settings: in vivo, iv
[5] = Selectivity parameter calculated as the mean of 8 melanoma / non target tissue ratio at 1 hr postinjection; assay type: functional
Summary of the method: (§2)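 Tissue radioactivity was γ-counted as % ID/g. Selectivity (M/NTT) is the mean of the 8 melanoma/nontarget tissue ratios: blood, heart, lung, spleen, liver, kidney, muscle and brain. n = 3.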

Mus musculus [6] = test: Biodistribution was studied by injecting intravenously into C57B1/6 mice bearing subcutaneously transplanted B16 lung after 6 hr.; assay type: ADME, organism-based; settings: in vivo, iv
Mus musculus [7] = test: Biodistribution was studied by injecting intravenously into C57B1/6 mice bearing subcutaneously transplanted B16 blood after 6 hr.; assay type: ADME, organism-based; settings: in vivo, iv
Mus musculus [8] = test: Biodistribution was studied by injecting intravenously into C57B1/6 mice bearing subcutaneously transplanted B16 melanoma after 6 hr.; assay type: ADME, organism-based; settings: in vivo, iv
B16 [9] = test: Binding of radioiodinated compound in B16 cells as a function of specific activity for blood at 6 hr after injecting at 1.8*10e-6 (uMol/mouse).; assay type: functional; summary of the method: as §1
B16 [10] = test: Binding of radioiodinated compound in B16 cells as a function of specific activity for melanoma at 6 hr after injecting at 1.8*10e-6 (uMol/mouse).; assay type: functional; summary of the method: as §1
B16 [11] = test: Binding of radioiodinated compound in B16 cells as a function of specific activity for blood at 1 hr after injecting at 1.8*10e-6 (uMol/mouse).; assay type: functional; summary of the method: as §1
B16 [12] = test: Binding of radioiodinated compound in B16 cells as a function of specific activity for melanoma at 6 hr after injecting at 1.5*10e-3 (uMol/mouse).; assay type: functional; summary of the method: as §1
Mus musculus [13] = test: Biodistribution was studied by injecting intravenously into C57B1/6 mice bearing subcutaneously transplanted B16 liver after 1 hr.; assay type: ADME, organism-based; settings: in vivo, iv
Mus musculus [14] = test: Biodistribution was studied by injecting intravenously into C57B1/6 mice bearing subcutaneously transplanted B16 heart after 1 hr.; assay type: ADME, organism-based; settings: in vivo, iv
Mus musculus [15] = test: Biodistribution was studied by injecting intravenously into C57B1/6 mice bearing subcutaneously transplanted B16 blood after 1 hr.; assay type: ADME, organism-based; settings: in vivo, iv
[16] = The lipophilicity was measured in an octanol/water system at pH 7.4.; assay type: physicochemical
Summary of the method: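 HPLC-purified no-carrier-added radioiodinated benzamide was added to 0.067 M phosphate buffer at pH 7.4 with an equal volume of 1-octanol. The mixture was vortexed to equilibrium, centrifuged and the phases separated. Each phase was γ-counted, with log P = log(cpm octanol/cpm buffer).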

[17] = Selectivity parameter calculated as the mean of 8 melanoma / non target tissue ratio at 6 hr postinjection; assay type: functional; summary of the method: as §2
B16 [18] = test: Binding of radioiodinated compound in B16 cells as a function of specific activity for blood at 6 hr after injecting at 1.5(umol/mouse).; assay type: functional; summary of the method: as §1
Mus musculus [19] = test: Biodistribution was studied by injecting intravenously into C57B1/6 mice bearing subcutaneously transplanted B16 muscle after 1 hr.; assay type: ADME, organism-based, Muscle tissue; settings: in vivo, iv
Mus musculus [20] = test: (§3) Amount of urinary radioactivity collected within 4 hr after iv injection into C57B1/6 mice was analyzed by RP-HPLC.; assay type: ADME, organism-based, Urine; settings: in vivo
B16 [21] = test: Binding of radioiodinated compound in B16 cells as a function of specific activity for melanoma at 1 hr after injecting at 1.5*10e-3 (uMol/mouse).; assay type: functional; summary of the method: as §1
Mus musculus [22] = test: Biodistribution was studied by injecting intravenously into C57B1/6 mice bearing subcutaneously transplanted B16 spleen after 1 hr.; assay type: ADME, organism-based; settings: in vivo, iv
Mus musculus [23] = test: Biodistribution was studied by injecting intravenously into C57B1/6 mice bearing subcutaneously transplanted B16 lung after 1 hr.; assay type: ADME, organism-based; settings: in vivo, iv
B16 [24] = test: Binding of radioiodinated compound in B16 cells as a function of specific activity for blood at 1 hr after injecting at 1.5*10e-3 (uMol/mouse).; assay type: functional; summary of the method: as §1
Mus musculus [25] = test: Biodistribution was studied by injecting intravenously into C57B1/6 mice bearing subcutaneously transplanted B16 melanoma after 1 hr.; assay type: ADME, organism-based; settings: in vivo, iv
Mus musculus [26] = test: Biodistribution was studied by injecting intravenously into C57B1/6 mice bearing subcutaneously transplanted B16 heart after 6 hr.; assay type: ADME, organism-based; settings: in vivo, iv
Mus musculus [27] = test: Biodistribution was studied by injecting intravenously into C57B1/6 mice bearing subcutaneously transplanted B16 […] after 6 hr.; assay type: ADME, organism-based; settings: in vivo, iv
B16 [28] = test: Binding of radioiodinated compound in B16 cells as a function of specific activity for melanoma at 6 hr after injecting at 1.5(umol/mouse).; assay type: functional; summary of the method: as §1
Mus musculus [29] = test: Biodistribution was studied by injecting intravenously into C57B1/6 mice bearing subcutaneously transplanted B16 muscle after 6 hr.; assay type: ADME, organism-based, Muscle tissue; settings: in vivo, iv
B16 [30] = test: Binding of radioiodinated compound in B16 cells as a function of specific activity for blood at 1 hr after injecting at 1.5(umol/mouse).; assay type: functional; summary of the method: as §1
Mus musculus [31] = test: Biodistribution was studied by injecting intravenously into C57B1/6 mice bearing subcutaneously transplanted B16 brain after 1 hr.; assay type: ADME, organism-based; settings: in vivo, iv
B16 [32] = test: Binding of radioiodinated compound in B16 cells as a function of specific activity for blood at 6 hr after injecting at 1.5*10e-3 (uMol/mouse); assay type: functional; summary of the method: as §1
B16 [33] = test: Binding of radioiodinated compound in B16 cells as a function of specific activity for melanoma at 1 hr after injecting at 1.5(umol/mouse).; assay type: functional; summary of the method: as §1
Mus musculus [34] = test: Biodistribution was studied by injecting intravenously into C57B1/6 mice bearing subcutaneously transplanted B16 kidney after 1 hr.; assay type: ADME, organism-based; settings: in vivo, iv
Mus musculus [35] = test: as §3; assay type: functional, Urine
Mus musculus [36] = test: Biodistribution was studied by injecting intravenously into C57B1/6 mice bearing subcutaneously transplanted B16 melanoma after 24 hr.; assay type: ADME, organism-based; settings: in vivo, iv
Mus musculus [37] = test: Biodistribution was studied by injecting intravenously into C57B1/6 mice bearing subcutaneously transplanted B16 blood after 24 hr; assay type: ADME, organism-based; settings: in vivo, iv
Mus musculus [38] = test: Biodistribution was studied by injecting intravenously into C57B1/6 mice bearing subcutaneously transplanted B16 heart after 24 hr.; assay type: ADME, organism-based; settings: in vivo, iv
Mus musculus [39] = test: Biodistribution was studied by injecting intravenously into C57B1/6 mice bearing subcutaneously transplanted B16 liver after 24 hr.; assay type: ADME, organism-based; settings: in vivo, iv
Mus musculus [40] = test: Biodistribution was studied by injecting intravenously into C57B1/6 mice bearing subcutaneously transplanted B16 lung after 24 hr.; assay type: ADME, organism-based; settings: in vivo, iv
Mus musculus [41] = test: Biodistribution was studied by injecting intravenously into C57B1/6 mice bearing subcutaneously transplanted B16 spleen after 24 hr.; assay type: ADME, organism-based; settings: in vivo, iv
Mus musculus [42] = test: Biodistribution was studied by injecting intravenously into C57B1/6 mice bearing subcutaneously transplanted B16 muscle after 24 hr.; assay type: ADME, organism-based, Muscle tissue; settings: in vivo, iv
Mus musculus [43] = test: Biodistribution was studied by injecting intravenously into C57B1/6 mice bearing subcutaneously transplanted B16 kidney after 24 hr.; assay type: ADME, organism-based; settings: in vivo, iv
Mus musculus [44] = test: Biodistribution was studied by injecting intravenously into C57B1/6 mice bearing subcutaneously transplanted B16 brain after 24 hr.; assay type: ADME, organism-based; settings: in vivo, iv

| ID/g (Mus musculus [1]) | ID/g (Mus musculus [2]) | ID/g (Mus musculus [4]) | ID/g (Mus musculus [6]) | ID/g (Mus musculus [7]) | ID/g (Mus musculus [8]) | ID/g (Mus musculus [13]) | ID/g (Mus musculus [14]) | ID/g (Mus musculus [15]) | logD [16] | ID/g (Mus musculus [19]) | ID/g (Mus musculus [22]) | ID/g (Mus musculus [23]) | ID/g (Mus musculus [25]) | ID/g (Mus musculus [26]) | ID/g (Mus musculus [27]) | ID/g (Mus musculus [29]) | ID/g (Mus musculus [31]) | ID/g (Mus musculus [34]) | SMILES | ID/g (B16 [3]) | further results |
| --- | --- | --- | --- | --- | --- | --- | --- | --- | --- | --- | --- | --- | --- | --- | --- | --- | --- | --- | --- | --- | --- |
| 0.17% | 0.01% | 0.29% | 0.09% | 0.04% | 4.14% | 2.62% | 0.25% | 0.2% | 1.13 | 0.19% | 0.39% | 0.69% | 6.5% | 0.05% | 0.05% | 0.03% | 0.1% | 0.93% | CCN(CC)CCNC(=O)c1ccc(OC)c(I)c1 | 6.5% | Ratio [5]: 24; ID/g (B16 [9]): 0.04%; ID/g (B16 [10]): 4.14%; ID/g (B16 [11]): 0.2%; ID/g (B16 [12]): 5.27%; Ratio [17]: 129; ID/g (B16 [18]): 0.29%; ID (Mus musculus [20]): 82%; ID/g (B16 [21]): 4.86%; ID/g (B16 [24]): 1.03%; ID/g (B16 [28]): 3.72%; ID/g (B16 [30]): 0.78%; ID/g (B16 [32]): 0.24%; ID/g (B16 [33]): 5.41% |
| 1.22% | 0.09% | 0.77% | 1.82% | 1.51% | 1.2% | 4.05% | 3.19% | 6.5% | 1.34 | 1.81% | 5.62% | 7.98% | 6.21% | 0.58% | 1.39% | 0.44% | 0.48% | 6.46% | CCN(CC)CCNC(=O)c1ccc(NC(C)=O)c(I)c1 | – | – |
| – | – | – | – | – | – | – | – | – | – | – | – | – | – | – | – | – | – | – | CCN(CC)CCNC(=O)c1ccc(I)cc1 | 5.67% | ID/g (B16 [9]): 0.17%; ID/g (B16 [10]): 9.32%; ID/g (B16 [11]): 0.65%; ID/g (B16 [12]): 15.5%; ID/g (B16 [18]): 0.1%; ID/g (B16 [21]): 10%; ID (Mus musculus [35]): 66%; ID/g (B16 [24]): 1.06%; ID/g (B16 [28]): 14.6%; ID/g (B16 [30]): 1.04%; ID/g (B16 [32]): 0.15%; ID/g (B16 [33]): 11.6% |
| 2.08% | 0.15% | 9.61% | 2.07% | 1.86% | 16.48% | 11.32% | 1.91% | 2.32% | 1.81 | 0.94% | 5.06% | 3.16% | 16.61% | 0.94% | 1.84% | 0.43% | 0.64% | 4.53% | CCN(CC)CCNC(=O)c1cc(Br)c(N)c(I)c1OC | – | ID/g (Mus musculus [36]): 8.02%; ID/g (Mus musculus [37]): 0.19%; ID/g (Mus musculus [38]): 0.13%; ID/g (Mus musculus [39]): 4.54%; ID (Mus musculus [20]): 34%; ID/g (Mus musculus [40]): 0.26%; ID/g (Mus musculus [41]): 0.38%; ID/g (Mus musculus [42]): 0.01%; ID/g (Mus musculus [43]): 0.46%; ID/g (Mus musculus [44]): 0.02% |
